Calls of active or inactive are those of the source. No cut-off for these calls is given here.
Columns and labels:
Caco-2 [1] = assay: Cytostatic activity against human Caco-2 cells assessed as inhibition of cell growth at 1 ug/ml incubated for 48 hrs by MTS assay relative to control; format: functional
Summary of the method: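 Caco-2 cells were seeded at 40 000/well 48 h before dosing. Compound was diluted from a 10 mg/mL DMSO stock into medium (0.125, 0.5 or 1 µg/mL final; DMSO ≤0.01%) and added in triplicate for 48 h. Viability was read by MTS absorbance at 490 nm and expressed relative to the DMSO control.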

Caco-2 [2] = assay: Induction of morphological changes in human Caco-2 cells assessed as effect on cellular aggregation at 1 ug/ml preincubated for 30 mins with CRT0066854 hydrochloride followed by compound addition and measured after 48 hrs by Hoechst 3342 and phalloidin staining based confocal microscopic analysis; format: functional, cell-based; details: dose 1.0 µg/ml
Summary of the method: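 CRT0066854 hydrochloride (2.5 µM) was added to Caco-2 cells 30 min before compound at 1 µg/mL. After 48 h, nuclei and actin cytoskeleton were labelled and confocal views taken with a 20X objective; duplicates from one experiment.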

[3] = target: T1, Protein kinase C zeta type (Homo sapiens) (UniProt Q05513); assay: Activation of PKCzeta in human Caco-2 cells assessed as increase in phosphorylation at Thr410 residue at 1 ug/ml measured after 48 hrs by Western blot analysis; format: cell-based; details: filed as activator, dose 1.0 µg/ml
T1 sequence (whole entry): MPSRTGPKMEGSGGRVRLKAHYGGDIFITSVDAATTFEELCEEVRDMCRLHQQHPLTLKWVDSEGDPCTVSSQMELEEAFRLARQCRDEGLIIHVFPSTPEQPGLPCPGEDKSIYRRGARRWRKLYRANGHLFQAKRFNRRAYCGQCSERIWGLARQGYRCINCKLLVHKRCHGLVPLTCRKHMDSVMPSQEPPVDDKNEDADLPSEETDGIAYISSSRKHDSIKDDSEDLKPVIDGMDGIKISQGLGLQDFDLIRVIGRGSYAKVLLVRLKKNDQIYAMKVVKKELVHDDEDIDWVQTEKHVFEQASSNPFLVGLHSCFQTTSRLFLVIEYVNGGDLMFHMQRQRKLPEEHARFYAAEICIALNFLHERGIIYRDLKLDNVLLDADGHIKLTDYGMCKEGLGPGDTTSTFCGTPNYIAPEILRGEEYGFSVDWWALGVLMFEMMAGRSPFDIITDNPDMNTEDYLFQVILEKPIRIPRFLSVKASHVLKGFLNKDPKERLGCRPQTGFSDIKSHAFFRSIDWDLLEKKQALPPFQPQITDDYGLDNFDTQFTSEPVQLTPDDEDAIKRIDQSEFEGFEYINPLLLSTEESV
Summary of the method: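 Caco-2 cells (0.25 × 10^6/well) were pretreated or not with 2.5 µM CRT0066854 for 30 min, then treated at 1 µg/mL for 48 h. Lysis buffer was pH 7.4 Tris/NaCl/0.1% Triton/EDTA with protease and phosphatase inhibitors. 30 µg protein was run on 4–15% SDS-PAGE, blotted and probed overnight at 4°C for pThr410-PKCζ and total PKCζ, with HRP/ECL detection.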

[4] = target: Protein kinase C delta type (Homo sapiens) (UniProt Q05655); assay: Inhibition of PKCdelta in human Caco-2 cells assessed as reduction in protein phosphorylation at Ser664 residue at 1 ug/ml preincubated for 15 mins with PKCalpha inhibitor, Go6976 followed by compound addition and measured after 48 hrs by Western blot analysis; format: cell-based; details: dose 1.0 µg/ml
Chain of Protein kinase C delta type (Homo sapiens) (Q05655 whole entry, looked up): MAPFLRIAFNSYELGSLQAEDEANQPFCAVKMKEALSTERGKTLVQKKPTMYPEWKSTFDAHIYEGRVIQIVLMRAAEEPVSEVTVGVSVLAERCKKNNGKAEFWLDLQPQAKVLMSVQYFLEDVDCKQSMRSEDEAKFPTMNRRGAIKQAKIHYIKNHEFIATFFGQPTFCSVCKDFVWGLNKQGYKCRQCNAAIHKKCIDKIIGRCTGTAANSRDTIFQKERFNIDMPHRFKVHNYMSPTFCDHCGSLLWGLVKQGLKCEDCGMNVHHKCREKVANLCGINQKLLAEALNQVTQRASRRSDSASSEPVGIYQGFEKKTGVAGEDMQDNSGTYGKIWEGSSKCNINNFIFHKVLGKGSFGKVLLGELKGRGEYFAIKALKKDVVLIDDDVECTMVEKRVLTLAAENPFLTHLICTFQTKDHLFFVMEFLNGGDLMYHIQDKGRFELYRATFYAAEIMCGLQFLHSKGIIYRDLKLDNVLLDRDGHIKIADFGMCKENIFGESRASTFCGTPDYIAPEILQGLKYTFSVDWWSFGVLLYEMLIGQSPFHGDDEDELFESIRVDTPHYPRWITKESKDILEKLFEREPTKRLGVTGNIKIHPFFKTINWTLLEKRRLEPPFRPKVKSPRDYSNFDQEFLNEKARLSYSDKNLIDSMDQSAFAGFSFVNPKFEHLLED
Summary of the method: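 Caco-2 cells were given 0.2 µM Gö6976 for 15 min, then compound at 1 µg/mL for 48 h. Lysates (30 µg protein) were blotted for pSer664-PKCδ and total PKCδ with actin loading control, and the pSer664/total PKCδ ratio was quantified. Data are from one experiment.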

## C=C(C)[C@]12C[C@@H](C)[C@@]34O[C@](/C=C/[C@@H]5O[C@H]5CCCCCCCCC)(O[C@@H]1[C@@H]3[C@@H]1O[C@]1(CO)[C@@H](O)[C@]1(O)C(=O)C(C)=C[C@H]14)O2
Caco-2 [1]
  inhibition at 1 µg/mL: 30%
Caco-2 [2]
  Activity: inactive

## C=C(C)[C@]12C[C@@H](C)[C@@]34O[C@](/C=C/C=C/CCCCCCCCC)(O[C@@H]1[C@@H]3[C@@H]1O[C@]1(CO)[C@@H](O)[C@]1(O)C(=O)C(C)=C[C@H]14)O2
[3]
  Activity: Active
[4]
  inhibition: Active

From ChEMBL document CHEMBL5325455, “Daphnanes diterpenes from the latex of Hura crepitans L. and their PKCζ-dependent anti-proliferative activity on colorectal cancer cells” (Bioorg Med Chem, 2023)
